Key:
[1] = target: T1, Tyrosine-protein phosphatase non-receptor type 1 (Homo sapiens, UniProt P18031); test: Inhibition of recombinant human PTP1B using pNPP as substrate measured after 30 mins
T1 sequence (P18031 whole entry): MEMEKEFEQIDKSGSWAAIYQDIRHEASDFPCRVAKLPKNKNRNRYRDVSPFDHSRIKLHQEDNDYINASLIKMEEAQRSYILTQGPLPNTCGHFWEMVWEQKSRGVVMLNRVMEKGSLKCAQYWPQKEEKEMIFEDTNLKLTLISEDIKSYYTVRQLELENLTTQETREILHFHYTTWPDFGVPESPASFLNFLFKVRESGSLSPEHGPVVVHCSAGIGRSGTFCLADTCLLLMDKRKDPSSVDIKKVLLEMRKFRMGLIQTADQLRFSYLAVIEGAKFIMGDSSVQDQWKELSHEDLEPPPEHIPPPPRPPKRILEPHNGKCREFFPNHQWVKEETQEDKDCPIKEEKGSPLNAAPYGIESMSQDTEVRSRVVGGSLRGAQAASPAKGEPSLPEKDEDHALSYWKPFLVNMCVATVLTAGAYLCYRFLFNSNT
How it was run: (§1)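 75 nM recombinant enzyme (PTP1B, TCPTP or SHP2) with 2.5 mM pNPP in 10 mM Tris, 25 mM NaCl, 1 mM EDTA, pH 7.1; compounds added from DMSO. Reaction run 30 min at room temperature, stopped with 2.0 N NaOH, pNP read at 405 nm. Sodium vanadate as positive control. IC50 from enzyme progress curves; means of triplicates, repeated twice.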

[2] = target: T2, Tyrosine-protein phosphatase non-receptor type 2 (Homo sapiens, UniProt P17706); test: Inhibition of recombinant human TCPTP using pNPP as substrate measured after 30 mins; how it was run: as §1
T2 sequence (P17706 whole entry): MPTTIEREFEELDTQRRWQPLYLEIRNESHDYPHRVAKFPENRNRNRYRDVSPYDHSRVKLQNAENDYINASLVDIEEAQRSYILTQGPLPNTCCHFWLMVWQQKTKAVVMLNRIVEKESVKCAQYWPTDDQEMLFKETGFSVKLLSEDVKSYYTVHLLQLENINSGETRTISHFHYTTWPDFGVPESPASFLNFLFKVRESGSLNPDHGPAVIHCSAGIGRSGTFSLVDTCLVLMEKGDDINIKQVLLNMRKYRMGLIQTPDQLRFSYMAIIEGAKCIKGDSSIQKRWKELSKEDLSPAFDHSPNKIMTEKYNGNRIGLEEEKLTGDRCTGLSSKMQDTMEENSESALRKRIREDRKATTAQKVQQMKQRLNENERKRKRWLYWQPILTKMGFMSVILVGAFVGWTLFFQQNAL

[3] = target: T3, Tyrosine-protein phosphatase non-receptor type 11 (Homo sapiens, UniProt Q06124); test: Inhibition of recombinant SHP2 (unknown origin) using pNPP as substrate measured after 30 mins; how it was run: as §1
T3 sequence (Q06124 whole entry): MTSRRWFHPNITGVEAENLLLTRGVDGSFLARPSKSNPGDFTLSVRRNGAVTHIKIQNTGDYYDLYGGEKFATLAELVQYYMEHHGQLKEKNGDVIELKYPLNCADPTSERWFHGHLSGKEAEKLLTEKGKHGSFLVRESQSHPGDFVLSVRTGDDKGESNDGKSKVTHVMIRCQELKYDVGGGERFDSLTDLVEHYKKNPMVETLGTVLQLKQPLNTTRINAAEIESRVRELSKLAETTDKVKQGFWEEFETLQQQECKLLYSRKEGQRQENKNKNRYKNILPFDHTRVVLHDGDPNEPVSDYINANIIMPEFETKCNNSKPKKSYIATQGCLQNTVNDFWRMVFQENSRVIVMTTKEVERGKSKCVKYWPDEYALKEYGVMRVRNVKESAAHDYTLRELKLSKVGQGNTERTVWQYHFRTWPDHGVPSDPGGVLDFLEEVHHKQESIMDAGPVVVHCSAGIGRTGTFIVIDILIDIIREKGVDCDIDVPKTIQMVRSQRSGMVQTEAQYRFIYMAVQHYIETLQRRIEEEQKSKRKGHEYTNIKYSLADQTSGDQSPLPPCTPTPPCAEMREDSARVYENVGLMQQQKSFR

[4] = test system: CHO; test: Cytotoxicity against CHO cells assessed as reduction in cell viability measured after 24 hrs by MTT assay; assay type: cell-based; conditions: Cricetulus griseus
How it was run: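 CHO cells in DMEM with 10% FBS and 1% penicillin-streptomycin, 5% CO2, 37 °C; 5×10^3 cells/well seeded, treated after 24 h with varying compound concentrations for 24 h. MTT then added for 4 h at 37 °C in the dark, medium removed, formazan dissolved in DMSO, OD read at 490 nm.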

[5] = test system: CHO (Cricetulus griseus); test: Cytotoxicity against Chinese hamster CHO cells assessed as reduction in cell viability measured after 24 hrs by MTT assay
[6] = target: T4, Tyrosine-protein phosphatase non-receptor type 1 (Homo sapiens) (UniProt P18031); test: Inhibition of PTP1B in human HepG2 cells assessed as improvement in insulin-induced 2-NBDG uptake at 5 uM incubated for 24 hrs prior to compound washout followed by insulin stimulation for 20 mins and subsequent 2-NBDG addition measured after 60 mins by FACS analysis relative to control; assay type: cell-based
T4 sequence (whole entry): T1 sequence (P18031 whole entry)
How it was run: (§2)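 HepG2 cells in DMEM with 10% FBS and 1% penicillin-streptomycin, 5% CO2, 37 °C; 5×10^4 cells/well in 24-well plates. Compound exposure 24 h, then two PBS washes. Stimulated with 100 nM insulin for 20 min, then 50 μM 2-NBDG for 60 min. Uptake read by flow cytometry, FL1 channel; pioglitazone as positive control.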

[7] = target: T4, Tyrosine-protein phosphatase non-receptor type 1 (Homo sapiens); test: Inhibition of PTP1B in human HepG2 cells assessed as improvement in insulin-induced 2-NBDG uptake at 10 uM incubated for 24 hrs prior to compound washout followed by insulin stimulation for 20 mins and subsequent 2-NBDG addition measured after 60 mins by FACS analysis relative to control; assay type: cell-based; how it was run: as §2
[8] = target: T4, Tyrosine-protein phosphatase non-receptor type 1 (Homo sapiens); test: Inhibition of PTP1B in human HepG2 cells assessed as improvement in insulin-induced 2-NBDG uptake at 20 uM incubated for 24 hrs prior to compound washout followed by insulin stimulation for 20 mins and subsequent 2-NBDG addition measured after 60 mins by FACS analysis relative to control; assay type: cell-based; how it was run: as §2
[9] = target: T1, Tyrosine-protein phosphatase non-receptor type 1; test: Inhibition of recombinant human PTP1B (1 to 322 residues) expressed in Escherichia coli using IR5 (1142 to 1153, pY1146) as substrate by malachite green dye based colorimetric assay

For `O=C(O)C1=CO[C@@H](O[C@@H]2O[C@H](COCc3ccccc3)[C@@H](OCc3ccccc3)[C@H](OCc3ccccc3)[C@H]2OCc2ccccc2)[C@@H]2C(COCc3ccccc3)=CC[C@H]12`, the IC50 [1] was 0.38 µM, the IC50 [2] was 1.32 µM and the IC50 [3] was 3.32 µM. It also gave an IC50 [4] greater than 200 µM and an IC50 [5] greater than 200 µM.

Work on `CCOS(=O)(=O)/C=C/c1ccc(OCC2=CC[C@@H]3C(C(=O)Nc4ccc(Oc5ccc(-c6ccccc6)cc5)cc4)=CO[C@@H](OC)[C@H]23)cc1` yielded an IC50 [1] of 0.43 µM, an IC50 [2] of 0.95 µM and an IC50 [3] of 1.24 µM. For the same compound, the IC50 [4] was greater than 200 µM, the inhibition [6] was 38.6% and the inhibition [7] was 68%. It also gave an inhibition [8] of 69.6% and an IC50 [5] greater than 200 µM.

`CCc1ccc(CCOc2ccc(CC3SC(=O)NC3=O)cc2)nc1` (stereo not drawn) was tested, and the inhibition [6] was 33.8%, the inhibition [7] was 46% and the inhibition [8] was 63.5%.

Compound `CCOS(=O)(=O)/C=C/c1ccc(OCC2=CC[C@@H]3C(C(=O)Nc4ccc(Oc5ccccc5)cc4)=CO[C@@H](OCc4ccccc4)[C@H]23)cc1` has an IC50 [1] of 0.99 µM, an IC50 [4] of 62 µM and an IC50 [5] greater than 200 µM.

`O=C(Nc1ccc(-c2ccccc2)cc1)C1=CO[C@@H](O[C@@H]2O[C@H](CO)[C@@H](O)[C@H](O)[C@H]2O)[C@@H]2C(CO)=CC[C@H]12` showed an IC50 [1] of 21.7 µM.

`CC(C)(C)c1ccc(Oc2ccc(NC(=O)C3=CO[C@@H](O[C@@H]4O[C@H](CO)[C@@H](O)[C@H](O)[C@H]4O)[C@@H]4C(CO)=CC[C@H]34)cc2)cc1` gave an IC50 [1] of 17.7 µM, an IC50 [2] greater than 100 µM and an IC50 [3] greater than 100 µM.

`CCOS(=O)(=O)/C=C/c1ccc(OCC2=CC[C@@H]3C(C(=O)Nc4ccc(Oc5ccc6ccccc6c5)cc4)=CO[C@@H](OC)[C@H]23)cc1` was tested, and the IC50 [1] was 0.75 µM, the IC50 [4] was greater than 200 µM and the IC50 [5] was greater than 200 µM.

`COC(=O)C1=CO[C@@H](O[C@@H]2O[C@H](COCc3ccccc3)[C@@H](OCc3ccccc3)[C@H](OCc3ccccc3)[C@H]2OCc2ccccc2)[C@@H]2C(COCc3ccccc3)=CC[C@H]12` was tested, and the IC50 [1] was 0.68 µM, the IC50 [4] was 42 µM and the IC50 [5] was greater than 200 µM.

For `COC(=O)C1=CO[C@@H](OC)[C@@H]2C(CO)=CC[C@H]12`, the IC50 [1] was 236 µM.

With `CCOS(=O)(=O)/C=C/c1ccc(OCC2=CC[C@@H]3C(C(=O)Nc4ccc(Oc5ccccc5)cc4)=CO[C@@H](OC)[C@H]23)cc1` the IC50 [1] was 2.67 µM, the IC50 [4] was greater than 200 µM and the IC50 [5] was greater than 200 µM.

With `CCc1ccccc1NC(=O)C1=CO[C@@H](O[C@@H]2O[C@H](CO)[C@@H](O)[C@H](O)[C@H]2O)[C@@H]2C(CO)=CC[C@H]12` the IC50 [1] was 18.3 µM, the IC50 [2] was greater than 100 µM and the IC50 [3] was greater than 100 µM.

In the case of `CCOS(=O)(=O)/C=C/c1ccc(OCC2=CC[C@@H]3C(C(=O)OC)=CO[C@@H](OCc4ccccc4)[C@H]23)cc1`, the IC50 [1] is reported as 13.2 µM.

Work on `O=C1C[C@@H](O[C@@H]2O[C@H](CO)[C@@H](O)[C@H](O)[C@H]2O)CO1` yielded an IC50 [1] of 5.8 µM, an IC50 [2] greater than 50 µM and an IC50 [3] greater than 50 µM. The IC50 [9] was 5.14 µM.

`COC(=O)C1=CO[C@@H](O)[C@@H]2C(CO)=CC[C@H]12` [GENIPIN] was tested, and the IC50 [1] was greater than 500 µM, the IC50 [2] was greater than 500 µM and the IC50 [3] was greater than 500 µM.

For `COc1ccccc1NC(=O)C1=CO[C@@H](O[C@@H]2O[C@H](CO)[C@@H](O)[C@H](O)[C@H]2O)[C@@H]2C(CO)=CC[C@H]12`, the IC50 [1] was 50.8 µM.

In the case of `O=C(Nc1ccc(Oc2ccccc2)cc1)C1=CO[C@@H](O[C@@H]2O[C@H](COCc3ccccc3)[C@@H](OCc3ccccc3)[C@H](OCc3ccccc3)[C@H]2OCc2ccccc2)[C@@H]2C(COCc3ccccc3)=CC[C@H]12`, the IC50 [1] is reported as 0.4 µM, the IC50 [4] is reported as greater than 200 µM and the IC50 [5] is reported as greater than 200 µM.

`O=C(Nc1ccccc1)C1=CO[C@@H](O[C@@H]2O[C@H](CO)[C@@H](O)[C@H](O)[C@H]2O)[C@@H]2C(CO)=CC[C@H]12` gave an IC50 [1] greater than 100 µM.

Work on `CCOS(=O)(=O)/C=C/c1ccc(OCC2=CC[C@@H]3C(C(=O)Nc4ccc(Oc5ccc(Br)cc5Cl)cc4)=CO[C@@H](OCc4ccccc4)[C@H]23)cc1` yielded an IC50 [1] of 0.41 µM, an IC50 [2] of 1.29 µM and an IC50 [3] of 3.97 µM. It also gave an IC50 [4] greater than 200 µM, an inhibition [6] of 43.8% and an inhibition [7] of 68.3%. For the same compound, the inhibition [8] was 64.4% and the IC50 [5] was greater than 200 µM.

`O=C(Nc1ccc(Oc2ccccc2)cc1)C1=CO[C@@H](O[C@@H]2O[C@H](CO)[C@@H](O)[C@H](O)[C@H]2O)[C@@H]2C(CO)=CC[C@H]12` showed an IC50 [1] of 25.2 µM.

`CCOS(=O)(=O)/C=C/c1ccc(OCC2=CC[C@@H]3C(C(=O)Nc4ccc(Oc5ccc(Br)cc5Cl)cc4)=CO[C@@H](OC)[C@H]23)cc1` gave an IC50 [1] of 1.05 µM, an IC50 [4] greater than 200 µM and an IC50 [5] greater than 200 µM.

`O=C(Nc1ccccc1F)C1=CO[C@@H](O[C@@H]2O[C@H](CO)[C@@H](O)[C@H](O)[C@H]2O)[C@@H]2C(CO)=CC[C@H]12` showed an IC50 [1] of 20.8 µM.

With `CCO[C@@H]1OC=C(C(=O)OC)[C@H]2CC=C(CO)[C@@H]12` the IC50 [1] was 64.7 µM.

`COC(=O)C1=CO[C@@H](OCc2ccccc2)[C@@H]2C(CO)=CC[C@H]12` gave an IC50 [1] of 40.3 µM.

In the case of `CCOS(=O)(=O)/C=C/c1ccc(CNC(=O)C2=CO[C@@H](O[C@@H]3O[C@H](COCc4ccccc4)[C@@H](OCc4ccccc4)[C@H](OCc4ccccc4)[C@H]3OCc3ccccc3)[C@@H]3C(COCc4ccccc4)=CC[C@H]23)cc1`, the IC50 [1] is reported as 0.35 µM, the IC50 [4] is reported as greater than 200 µM and the inhibition [6] is reported as 43.4%. The inhibition [7] was 36.5%, the inhibition [8] was 49.8% and the IC50 [5] was greater than 200 µM.

Compound `COC(=O)C1=CO[C@@H](O[C@@H]2O[C@H](CO)[C@@H](O)[C@H](O)[C@H]2O)[C@@H]2C(CO)=CC[C@H]12` [GENIPOSIDE] has an IC50 [1] greater than 500 µM, an IC50 [2] greater than 500 µM and an IC50 [3] greater than 500 µM.

— ChEMBL document CHEMBL4765409, “Synthesis and biological evaluation of geniposide derivatives as potent and selective PTPlB inhibitors” (Eur J Med Chem, 2020)
